Experimental data published in ChEMBL document CHEMBL2202989, “New adamantane phenylalkylamines with σ-receptor binding affinity and anticancer activity, associated with putative antagonism of neuropathic pain” (J Med Chem, 2012).

How the values were obtained:
[1] = tested on: BXPC-3; experiment: Cell cycle arrest in human BxPC3 cells assessed as accumulation at G1 phase at 0.5 uM after 24 hrs using propidium iodide staining by FACS analysis (reference value: 41 %); type: functional
Procedure, shortened: (§1)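 Cells were plated 24 h before treatment and exposed for 24 h at final 0.5, 5, 15 and 50 μM in 0.5% DMSO, against vehicle-treated controls. Cells were then trypsinised and fixed in cold ethanol for 3 h at 4 °C. They were stained in a mix of RNase (200 μg/mL) and PI (1 mg/mL) for 45 min at room temperature in the dark. Flow cytometry used 488 nm excitation and 10 000 gated cells. Phase percentages were assigned from DNA content.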

[2] = tested on: BXPC-3; experiment: Cell cycle arrest in human BxPC3 cells assessed as accumulation at sub G1 phase at 50 uM after 24 hrs using propidium iodide staining by FACS analysis (reference value: 9 %); type: functional; procedure, shortened: as §1
[3] = tested on: BXPC-3; experiment: Cell cycle arrest in human BxPC3 cells assessed as accumulation at sub G1 phase at 15 uM after 24 hrs using propidium iodide staining by FACS analysis (reference value: 9 %); type: functional; procedure, shortened: as §1
[4] = (§2) Growth inhibition of human NHDF cells after 48 hrs by SRB assay; type: cell-based; settings: NHDF cells
Procedure, shortened: (§3)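 Cells grown in RPMI 1640 with 5% heat-inactivated FCS, 2 mM L-glutamine and antibiotics, 37 °C, 5% CO2. Seeded at 3500–30000 cells/well and left 24 h before dosing. DMSO solutions added at 10-fold dilutions from 100 to 0.01 μM for 48 h. Cells TCA-fixed and SRB-stained, absorbance read at 540 nm; GI50 derived against the time-zero plate.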

[5] = tested on: NHDF; experiment: as §2; type: cell-based; settings: nhdf, 48 h; procedure, shortened: as §3
[6] = tested on: HL-60(TB); experiment: Growth inhibition of human HL-60(TB) cells after 48 hrs by SRB assay; type: functional; settings: HL-60, 48 h
Procedure, shortened: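 Cells kept in RPMI 1640 with 5% FCS at 37 °C, 5% CO2, and seeded 24 h before dosing. Compound given from DMSO at 10-fold dilutions, 100 to 0.01 μM, for 48 h. Cells fixed with TCA, stained with SRB, absorbance read at 540 nm. GI50 taken from a time-zero plate.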

[7] = tested on: HCT-15; experiment: Growth inhibition of human HCT15 cells after 48 hrs by SRB assay; type: functional; settings: HCT-15, 48 h; procedure, shortened: as §3
[8] = target: Sigma non-opioid intracellular receptor 1 (Homo sapiens, UniProt Q99720); experiment: Displacement of [3H]-(+)-pentazocine from sigma 1 receptor in human Jurkat cell membrane; type: cell membranes
Procedure, shortened: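 Jurkat cell membranes incubated with 8 nM [3H](+)-pentazocine and a range of test concentrations for 2 h at 22 °C in Tris-HCl buffer, pH 7.4. Nonspecific binding defined with 10 μM haloperidol. Run in triplicate.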

[9] = tested on: OVCAR-5; experiment: Antitumor activity against human OVCAR5 cells xenografted in SCID mouse assessed as primary tumor growth inhibition at 55 mg/kg, ip administered 5 consecutive days in a week for two cycles measured after 2 cycles relative to control; type: functional; settings: OVCAR-5, ip, route intraperitoneal, read-out: TGI
Procedure, shortened: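 SCID mice carried OVCAR5 xenografts (10^6 cells per inoculum), 16 mice (32 tumors) per group, with ip dosing in 5% Tween 80 from a tumor volume of about 100 mm3. Caliper volume was measured twice weekly and %ΔT/ΔC derived. At termination, primary tumors were weighed and secondary metastases were scored at axillary and bone sites (n = 7−8). Two-tailed t test.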

[10] = tested on: PC-3; experiment: Induction of apoptosis in human PC3 cells assessed as cleaved caspase3 containing cells at 5 uM by antibody-based FACS analysis (reference value: 3.2 %); type: functional
[11] = tested on: PC-3; experiment: Induction of apoptosis in human PC3 cells assessed as early apoptosis at 5 uM using annexin V/7-AAD by FACS analysis (reference value: 5 %); type: functional
Procedure, shortened: (§4)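 Cells plated 24 h before treatment, then exposed 24 h to 0.5, 5, 15 or 50 μM compound (final DMSO 0.5%); vehicle controls included. Cells scraped and stained with annexin V-FITC and 7-AAD for 15 min on ice in the dark. Flow cytometry with 488 nm excitation, 10,000 gated cells. Early apoptosis was annexin V+/7-AAD−, late was annexin V+/7-AAD+.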

[12] = tested on: PC-3; experiment: Induction of apoptosis in human PC3 cells assessed as healthy cells at 5 uM using annexin V/7-AAD by FACS analysis (reference value: 91 %); type: functional
[13] = tested on: IGROV-1; experiment: Induction of apoptosis in human IGROV1 cells assessed as total apoptotic death at 15 uM using annexin V/7-AAD by FACS analysis (reference value: 13 %); type: functional; procedure, shortened: as §4
[14] = tested on: IGROV-1; experiment: Induction of apoptosis in human IGROV1 cells assessed as total apoptotic death at 0.5 uM using annexin V/7-AAD by FACS analysis (reference value: 13 %); type: functional; procedure, shortened: as §4
[15] = tested on: IGROV-1; experiment: Induction of apoptosis in human IGROV1 cells assessed as healthy cells at 50 uM using annexin V/7-AAD by FACS analysis (reference value: 86 %); type: functional
[16] = tested on: BXPC-3; experiment: Induction of apoptosis in human BxPC3 cells assessed as late apoptosis at 0.5 uM using annexin V/7-AAD by FACS analysis (reference value: 9 %); type: functional
[17] = tested on: BXPC-3; experiment: Induction of apoptosis in human BxPC3 cells assessed as early apoptosis at 5 uM using annexin V/7-AAD by FACS analysis (reference value: 9 %); type: functional
[18] = tested on: PC-3; experiment: Cell cycle arrest in human PC3 cells assessed as accumulation at >G2/M phase at 50 uM after 24 hrs using propidium iodide staining by FACS analysis (reference value: 6 %); type: functional
[19] = tested on: PC-3; experiment: Cell cycle arrest in human PC3 cells assessed as accumulation at G2 phase at 0.5 uM after 24 hrs using propidium iodide staining by FACS analysis (reference value: 12 %); type: functional
[20] = tested on: IGROV-1; experiment: Cell cycle arrest in human IGROV1 cells assessed as accumulation at >G2/M phase at 50 uM after 24 hrs using propidium iodide staining by FACS analysis (reference value: 21 %); type: functional; procedure, shortened: as §1
[21] = tested on: IGROV-1; experiment: Cell cycle arrest in human IGROV1 cells assessed as accumulation at G2 phase at 15 uM after 24 hrs using propidium iodide staining by FACS analysis (reference value: 19 %); type: functional
[22] = tested on: IGROV-1; experiment: Cell cycle arrest in human IGROV1 cells assessed as accumulation at G2 phase at 0.5 uM after 24 hrs using propidium iodide staining by FACS analysis (reference value: 19 %); type: functional; procedure, shortened: as §1
[23] = tested on: IGROV-1; experiment: Cell cycle arrest in human IGROV1 cells assessed as accumulation at S phase at 50 uM after 24 hrs using propidium iodide staining by FACS analysis (reference value: 29 %); type: functional
[24] = tested on: IGROV-1; experiment: Cell cycle arrest in human IGROV1 cells assessed as accumulation at S phase at 5 uM after 24 hrs using propidium iodide staining by FACS analysis (reference value: 29 %); type: functional
[25] = tested on: IGROV-1; experiment: Cell cycle arrest in human IGROV1 cells assessed as accumulation at G1 phase at 50 uM after 24 hrs using propidium iodide staining by FACS analysis (reference value: 27 %); type: functional; procedure, shortened: as §1
[26] = tested on: BXPC-3; experiment: Cell cycle arrest in human BxPC3 cells assessed as accumulation at >G2/M phase at 15 uM after 24 hrs using propidium iodide staining by FACS analysis (reference value: 6 %); type: functional; procedure, shortened: as §1
[27] = read-out: LC50 (the source's name)

Chain of Sigma non-opioid intracellular receptor 1 (Q99720 whole entry): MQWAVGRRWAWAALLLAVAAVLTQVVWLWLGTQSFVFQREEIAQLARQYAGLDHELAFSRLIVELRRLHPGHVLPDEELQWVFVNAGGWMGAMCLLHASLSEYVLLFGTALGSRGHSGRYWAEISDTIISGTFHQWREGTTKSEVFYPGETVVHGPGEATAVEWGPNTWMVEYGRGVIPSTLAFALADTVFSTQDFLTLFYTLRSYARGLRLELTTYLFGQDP

CN1CCN(CCCc2ccc(C(c3ccccc3)C34CC5CC(CC(C5)C3)C4)cc2)CC1 (stereo unspecified)
Activity [1]: 41% | Activity [2]: 23% | Activity [3]: 24% | GI50 at 48 h [4]: 9.68 µM | LC50 [5]: 100 µM | TGI [5]: 78.2 µM | GI50 [6]: 0.00402 µM | TGI [6]: 0.00788 µM | CC50 [6, 27]: 0.1 µM | GI50 [7]: 3.5 µM | TGI [7]: 6.35 µM | CC50 [7, 27]: 0.0092 µM | IC50 [8]: 0.0481 µM | inhibition in vivo at 55 mg/kg [9]: 46.9% | Activity [10]: 2% | Activity [11]: 5% | Activity [12]: 92% | Activity [13]: 57% | Activity [14]: 11% | Activity [15]: 26% | Activity [16]: 7% | Activity [17]: 11% | Activity [18]: 17% | Activity [19]: 15% | Activity [20]: 15% | Activity [21]: 27% | Activity [22]: 23% | Activity [23]: 28% | Activity [24]: 27% | Activity [25]: 30% | Activity [26]: 5%
